Test results taken from ChEMBL document CHEMBL2203189, “Synthesis and pharmacology of 1-alkyl-3-(1-naphthoyl)indoles: steric and electronic effects of 4- and 8-halogenated naphthoyl substituents” (Bioorg Med Chem, 2012).
The source made the active and inactive calls.

Legend:
[1] = target: T1, Cannabinoid receptor 1 (Homo sapiens, UniProt P21554); test: Displacement of [3H]CP55940 from human CB1 receptor expressed in HEK293 cells after 1 hr by liquid scintillation spectrophotometry; format: cell-based
How it was run: (§1)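 Membranes (50 µg) from HEK-293 cells stably expressing human CB1, cultured in DMEM/10% FBS. Incubated with 0.5 nM [3H]CP55,940 and test compound at 1 nM–10 µM in buffer with BSA (5 mg/mL), 1 h at 30 °C. Nonspecific binding defined with excess unlabelled CP55,940. Filtered through GF/B, then scintillation counting.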

[2] = target: Cannabinoid receptor 2 (Homo sapiens, UniProt P34972); test: Displacement of [3H]CP55940 from human CB2 receptor expressed in CHO cells after 1 hr by liquid scintillation spectrophotometry; format: cell-based
How it was run: as §1, with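 “CHO” for “HEK-293”, “CB2,” for “CB1,”, “fetal calf serum.” for “FBS.”, “µM” for “µM in buffer”, “GF/B filtration,” for “Filtered through GF/B,”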

[3] = species: Homo sapiens; test: Selectivity ratio of Ki for human CB1 receptor to Ki for human CB2 receptor
[4] = tested on: Mus musculus; test: Locomotor activity in Harlan ICR mouse assessed as inhibition of activity level at 77 umol/kg, iv from 5 to 15 mins by spontaneous locomotor activity test relative to vehicle treated control; format: functional
How it was run: (§2)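 Male ICR mice, n = 6 per dose, single probe dose iv in emulphor–ethanol–saline 1:1:18. Photocell beam interruptions recorded over 10 min, at 5–15 min after dosing. Result given as % inhibition relative to the vehicle group.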

[5] = tested on: Mus musculus; test: Antinociceptive activity in Harlan ICR mouse assessed as latency to heat-induced tail flicking at 77 umol/kg, iv at 20 mins relative to control; format: functional
[6] = tested on: Mus musculus; test: Hypothermic activity in Harlan ICR mouse assessed as change in rectal temperature at 77 umol/kg, iv at 30 mins; format: functional
How it was run: (§3)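 Male ICR mice, n = 6 per dose. Single probe dose iv in emulphor–ethanol–saline 1:1:18. Rectal temperature taken with a thermistor probe at 25 mm depth before dosing and at 30 min. Result given as change from pre-injection value (°C).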

[7] = tested on: Mus musculus; test: Induction of catalepsy in Harlan ICR mouse at 77 umol/kg, iv at 40 mins measured for 5 mins by ring immobility test; format: functional
How it was run: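 Male ICR mice given a single iv probe dose in emulphor–ethanol–saline 1:1:18. At 40 min placed on a 5.5 cm ring raised 16 cm and observed for 5 min by blinded raters. Up to 5 escapes allowed; mice escaping before 2.5 min excluded. Immobility index = time motionless / 300 s × 100.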

[8] = tested on: Mus musculus; test: Locomotor activity in iv dosed Harlan ICR mouse from 5 to 15 mins by spontaneous locomotor activity test; format: functional
[9] = tested on: Mus musculus; test: Antinociceptive activity in iv dosed Harlan ICR mouse assessed as latency to heat-induced tail flicking at 20 mins; format: functional
How it was run: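 Male ICR mice, 18–25 g, n = 6 per dose. Multiple doses iv by tail vein in emulphor–ethanol–saline 1:1:18. Tail-flick latency at 20 min, 10 s cutoff, expressed as %MPE.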

[10] = tested on: Mus musculus; test: Hypothermic activity in iv dosed Harlan ICR mouse assessed as change in rectal temperature at 30 mins; format: functional; details: 0.5 h
[11] = tested on: Mus musculus; test: Induction of catalepsy in iv dosed Harlan ICR mouse at 40 mins measured for 5 mins by ring immobility test; format: functional
[12] = tested on: Mus musculus; test: Locomotor activity in Harlan ICR mouse assessed as inhibition of activity level at 86 umol/kg, iv from 5 to 15 mins by spontaneous locomotor activity test relative to vehicle treated control; format: functional; how it was run: as §2
[13] = tested on: Mus musculus; test: Antinociceptive activity in Harlan ICR mouse assessed as latency to heat-induced tail flicking at 86 umol/kg, iv at 20 mins relative to control; format: functional
[14] = tested on: Mus musculus; test: Hypothermic activity in Harlan ICR mouse assessed as change in rectal temperature at 86 umol/kg, iv at 30 mins; format: functional, organism-based; how it was run: as §3
[15] = tested on: Mus musculus; test: Locomotor activity in Harlan ICR mouse assessed as inhibition of activity level at 74 umol/kg, iv from 5 to 15 mins by spontaneous locomotor activity test relative to vehicle treated control; format: functional; how it was run: as §2
[16] = tested on: Mus musculus; test: Hypothermic activity in Harlan ICR mouse assessed as change in rectal temperature at 74 umol/kg, iv at 30 mins; format: functional; how it was run: as §3
[17] = tested on: Mus musculus; test: Antinociceptive activity in Harlan ICR mouse assessed as latency to heat-induced tail flicking at 74 umol/kg, iv at 20 mins relative to control; format: functional
[18] = target: T1, Cannabinoid receptor 1; test: Activation of human CB1 receptor expressed in HEK293 cells assessed as [35S]GTPgamma binding after 90 mins by liquid scintillation spectrophotometry relative to CP55940; format: functional, cell-based
How it was run: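 Membranes from HEK-293 cells stably expressing human CB1, pelleted at 50,000g and taken up in Tris-HCl pH 7.4 with MgCl2, EGTA and NaCl. 10 µg protein with BSA, 20 µM GDP, 0.1 nM [35S]GTPγS and graded test concentrations, 90 min at 30 °C. 2 µM CP55,940 run as internal standard; basal without agonist, nonspecific with 10 µM GTPγS. Filtration, then scintillation counting.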

[19] = tested on: Mus musculus; test: Locomotor activity in Harlan ICR mouse at 30 mg/kg, iv from 5 to 15 mins by spontaneous locomotor activity test in the presence of rimonabant; format: functional, organism-based; parameters: dose 30 mg/kg
[20] = tested on: Mus musculus; test: Antinociceptive activity in Harlan ICR mouse assessed as latency to heat-induced tail flicking at 30 mg/kg, iv at 20 mins in the presence of rimonabant; format: functional, organism-based; parameters: dose 30 mg/kg
[21] = tested on: Mus musculus; test: Hypothermic activity in Harlan ICR mouse assessed as change in rectal temperature at 30 mg/kg, iv at 30 mins in the presence of rimonabant; format: functional, organism-based; parameters: dose 30 mg/kg
[22] = tested on: Mus musculus; test: Induction of catalepsy in Harlan ICR mouse at 30 mg/kg, iv 40 mins measured for 5 mins by ring immobility test in the presence of rimonabant; format: functional, organism-based; parameters: dose 30 mg/kg

T1 sequence (P21554 whole entry): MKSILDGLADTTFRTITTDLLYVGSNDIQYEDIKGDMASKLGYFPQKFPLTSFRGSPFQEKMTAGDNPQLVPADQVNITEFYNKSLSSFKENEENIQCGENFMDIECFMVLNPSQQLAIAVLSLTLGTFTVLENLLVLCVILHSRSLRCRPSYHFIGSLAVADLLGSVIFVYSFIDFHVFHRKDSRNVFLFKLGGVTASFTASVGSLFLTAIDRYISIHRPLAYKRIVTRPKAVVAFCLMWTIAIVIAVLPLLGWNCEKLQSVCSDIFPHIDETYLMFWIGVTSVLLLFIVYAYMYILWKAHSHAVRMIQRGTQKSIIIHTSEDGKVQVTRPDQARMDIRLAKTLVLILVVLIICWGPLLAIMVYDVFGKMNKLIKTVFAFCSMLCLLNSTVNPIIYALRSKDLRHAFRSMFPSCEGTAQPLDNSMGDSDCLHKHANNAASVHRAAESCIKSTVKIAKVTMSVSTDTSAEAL
Cannabinoid receptor 2, sequence (P34972 whole entry): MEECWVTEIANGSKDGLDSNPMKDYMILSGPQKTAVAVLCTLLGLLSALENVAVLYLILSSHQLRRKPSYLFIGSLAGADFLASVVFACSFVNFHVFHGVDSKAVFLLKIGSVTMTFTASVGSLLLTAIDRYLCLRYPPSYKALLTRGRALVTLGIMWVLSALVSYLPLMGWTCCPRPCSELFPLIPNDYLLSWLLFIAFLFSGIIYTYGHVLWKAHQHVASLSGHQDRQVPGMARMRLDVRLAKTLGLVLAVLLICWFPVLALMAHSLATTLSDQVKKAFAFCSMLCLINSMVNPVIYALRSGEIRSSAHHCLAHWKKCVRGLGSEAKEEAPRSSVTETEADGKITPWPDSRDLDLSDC

`CCCCCn1c(C)c(C(=O)c2ccc(Cl)c3ccccc23)c2ccccc21` gave a Ki [1] of 8.9 nM, a Ki [2] of 2.3 nM and a Ratio Ki [3] of 4. The inhibition in vivo at 77 µmol/kg [4] was 94%, the Activity [5] was 100% and the Activity [6] was -6.4%. It also gave an Activity [7] of 88%.
Work on `CCCCCn1c(C)c(C(=O)c2ccc(I)c3ccccc23)c2ccccc21` yielded a Ki [1] of 14 nM, a Ki [2] of 2.1 nM and a Ratio Ki [3] of 7. It also gave an ED50 [8] of 1.1 µmol/kg, an ED50 [9] of 2.5 µmol/kg and an ED50 [10] of 2.6 µmol/kg. It also gave an ED50 [11] of 2.5 µmol/kg.
`Cc1c(C(=O)c2cccc3ccccc23)c2cccc3c2n1[C@H](CN1CCOCC1)CO3` [WIN-552122] was tested, and the ED50 [8] was 0.23 µmol/kg and the ED50 [9] was 0.94 µmol/kg.
`CCCn1cc(C(=O)c2cccc3cccc(Cl)c23)c2ccccc21` gave a Ki [1] of 642 nM, a Ki [2] of 134 nM and a Ratio Ki [3] of 4.8. The inhibition in vivo at 86 µmol/kg [12] was 68%, the Activity [13] was 72% and the Activity [14] was “inactive”.
Work on `CCCn1c(C)c(C(=O)c2cccc3cccc(Br)c23)c2ccccc21` yielded a Ki [1] of over 10000 nM, a Ki [2] of 278 nM and a Ratio Ki [3] of over 36. For the same molecule, the inhibition in vivo at 74 µmol/kg [15] was 49%, the Activity [16] was -2.3% and the Activity [17] was 72%.
`CCCn1cc(C(=O)c2ccc(Cl)c3ccccc23)c2ccccc21` gave a Ki [1] of 93 nM, a Ki [2] of 44 nM and a Ratio Ki [3] of 2.
With `CCCn1cc(C(=O)c2cccc3cccc(Br)c23)c2ccccc21` the Ki [1] was over 10000 nM, the Ki [2] was 192 nM and the Ratio Ki [3] was over 52. For the same molecule, the inhibition in vivo at 77 µmol/kg [4] was 76%, the Activity [5] was 9% and the Activity [6] was -2%. It also gave an Activity [7] of 5%.
`CCCn1c(C)c(C(=O)c2ccc(Br)c3ccccc23)c2ccccc21` showed a Ki [1] of 373 nM, a Ki [2] of 31 nM and a Ratio Ki [3] of 12. For the same molecule, the inhibition in vivo at 74 µmol/kg [15] was 80%, the Activity [16] was -5% and the Activity [17] was 96%.
`CCCn1c(C)c(C(=O)c2ccc(F)c3ccccc23)c2ccccc21` showed a Ki [1] of 530 nM, a Ki [2] of 38 nM and a Ratio Ki [3] of 14. For the same molecule, the ED50 [8] was 9.6 µmol/kg, the ED50 [9] was 11.9 µmol/kg and the ED50 [10] was 30.1 µmol/kg. For the same molecule, the ED50 [11] was 23.2 µmol/kg, the Emax [18] was 59% and the Activity [19] was “inactive”. For the same molecule, the Activity [20] was “inactive”, the Activity [21] was “inactive” and the Activity [22] was “inactive”.
In the case of `CCCCCn1cc(C(=O)c2cccc3cccc(I)c23)c2ccccc21`, the Ki [1] is reported as 73 nM, the Ki [2] is reported as 3.3 nM and the Ratio Ki [3] is reported as 22. The ED50 [8] was 1.8 µmol/kg, the ED50 [9] was 1.3 µmol/kg and the ED50 [10] was 6.4 µmol/kg. The ED50 [11] was 3.6 µmol/kg.
Work on `CCCCCn1c(C)c(C(=O)c2ccc(Br)c3ccccc23)c2ccccc21` yielded a Ki [1] of 14 nM, a Ki [2] of 2.8 nM and a Ratio Ki [3] of 5.
`CCCCCc1cc(O)c2c(c1)OC(C)(C)[C@@H]1CCC(C)=C[C@@H]21` [DRONABINOL] gave an ED50 [8] of 3.2 µmol/kg.
In the case of `CCCCCn1cc(C(=O)c2ccc(F)c3ccccc23)c2ccccc21`, the Ki [1] is reported as 7.2 nM, the Ki [2] is reported as 3.2 nM and the Ratio Ki [3] is reported as 2. The ED50 [8] was under 0.08 µmol/kg, the ED50 [9] was 0.14 µmol/kg and the ED50 [10] was under 0.08 µmol/kg. For the same molecule, the ED50 [11] was 0.58 µmol/kg.
